Active and inactive are the calls of the source.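 How the source made its calls, unless noted: active means Her2 level under about 52% in both replicate screens, with viability over 70% of control (limit read from the data); inconclusive means Her2 under the limit in one screen only, or viability under 70%; inactive means Her2 level above the set limit.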
Experiments:
[1] = reducers of endogenous Her2 protein level, primary screen, SKBR3 breast tumor cells, AlphaScreen, ATP viability (AID 461); conditions: 18-24 h, measured here: SKBR3 viability, ATP luminescence, at 10 µM;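 on Her2 level: lower value means less Her2 protein in the cells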;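 on viability: percent of carrier control wells set as 100% viability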
[2] = biological target: Receptor tyrosine-protein kinase erbB-2 (Homo sapiens) (UniProt P04626); assay: as above; conditions: 18-24 h, at 10 µM, stronger effect = lower value
Sequence of Receptor tyrosine-protein kinase erbB-2 (Homo sapiens) (P04626 whole entry, looked up): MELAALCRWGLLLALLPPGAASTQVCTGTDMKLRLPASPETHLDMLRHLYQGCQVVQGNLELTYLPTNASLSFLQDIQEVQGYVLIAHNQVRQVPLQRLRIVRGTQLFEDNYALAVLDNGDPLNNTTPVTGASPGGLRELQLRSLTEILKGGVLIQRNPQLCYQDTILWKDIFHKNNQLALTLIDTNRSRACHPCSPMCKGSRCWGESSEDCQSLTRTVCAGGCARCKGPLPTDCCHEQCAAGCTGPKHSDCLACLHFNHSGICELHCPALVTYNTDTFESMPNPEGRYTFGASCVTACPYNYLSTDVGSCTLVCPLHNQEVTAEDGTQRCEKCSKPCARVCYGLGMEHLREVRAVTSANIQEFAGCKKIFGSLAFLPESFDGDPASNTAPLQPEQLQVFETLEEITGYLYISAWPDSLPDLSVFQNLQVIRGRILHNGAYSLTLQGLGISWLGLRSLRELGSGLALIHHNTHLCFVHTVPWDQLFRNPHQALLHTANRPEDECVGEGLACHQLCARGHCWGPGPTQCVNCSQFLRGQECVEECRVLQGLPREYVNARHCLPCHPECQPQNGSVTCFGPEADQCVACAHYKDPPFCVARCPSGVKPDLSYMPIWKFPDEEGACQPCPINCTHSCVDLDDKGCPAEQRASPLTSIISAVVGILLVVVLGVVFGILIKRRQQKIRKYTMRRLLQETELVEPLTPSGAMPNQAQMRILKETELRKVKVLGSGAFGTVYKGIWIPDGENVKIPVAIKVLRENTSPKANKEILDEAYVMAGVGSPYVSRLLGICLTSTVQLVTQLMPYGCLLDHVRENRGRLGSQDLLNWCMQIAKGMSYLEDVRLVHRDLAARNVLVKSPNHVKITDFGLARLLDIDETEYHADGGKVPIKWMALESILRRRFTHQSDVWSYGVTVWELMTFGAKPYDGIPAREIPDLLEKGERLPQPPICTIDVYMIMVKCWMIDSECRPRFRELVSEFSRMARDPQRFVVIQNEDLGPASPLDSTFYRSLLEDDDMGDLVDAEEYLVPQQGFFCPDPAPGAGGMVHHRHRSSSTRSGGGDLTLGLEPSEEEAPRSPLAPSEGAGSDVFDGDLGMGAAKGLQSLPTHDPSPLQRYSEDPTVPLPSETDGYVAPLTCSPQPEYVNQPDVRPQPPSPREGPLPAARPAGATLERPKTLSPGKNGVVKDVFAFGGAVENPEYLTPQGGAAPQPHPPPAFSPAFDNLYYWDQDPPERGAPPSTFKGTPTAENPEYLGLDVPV

[3] = SK-BR-3 cell growth inhibitors, pilot screen, 24 h, human (AID 572;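 active means viability at or below 10% of carrier control in both of two separate runs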;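 further: compound exposure lasted between 18 and 24 h rather than exactly 24 h; 100% = carrier-treated control wells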); conditions: SK-BR-3 viability, CellTiter-Glo luminescence, at 10 µM, stronger effect = lower value
[4] = HUVEC growth inhibition – cell-based, human, primary screen (AID 575;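 active means viability at or below 30% in both replicate assays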;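 further: 100% = median of untreated cell wells with 0.1% DMSO on each plate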); conditions: HUVEC proliferation, CellTiter-Glo luminescence, 72 h; at 10 µM; stronger effect = lower value
How it was run: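 Assay system: Primary human umbilical vein endothelial cells | Quantity: 1250 cells per well | Medium: Supplemented EBM, 2% fetal bovine serum | Detection: CellTiter-Glo luminescence measuring cellular ATP | Read-out: % viability vs DMSO wells | Plate: Collagen-coated 384-well format | Times: 72 h exposure, 37 °C, 5% CO2, 30 min RT equilibration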

[5] = growth inhibitors of H69AR lung tumor, primary screen, human, duplicate replicates (AID 580;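 active means viability at or under a set limit in both replicates, limit being median viability minus 3 SD, cut at about 48% in these data, passing the limit was not always enough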;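 further: 100% = mean luminescence of untreated wells and 0% = no signal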); conditions: H69AR lung tumor cells viability, ATP luminescence, 72 h; at 10 µM; stronger effect = lower value
[6] = reversal of MRP1-mediated doxorubicin resistance, pilot screen, H69AR cells, doxorubicin co-treatment (AID 601;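 active means viability loss from added drug above about 55%, and viability with drug at most 40%, in both replicates, limit read from the data, passing the limit was not always enough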); conditions: CellTiter-Glo, 72 h, at 10 µM; for differential viability (reversal): stronger effect = higher value
[7] = 384-well plate pilot, post-Golgi transport modulator project, inhibition of yeast transport mutant growth (AID 636; in the data active means inhibition above about 31%); conditions: absorbance 615 nm, about 18 h, stronger effect = higher value
[8] = growth suppression of yeast trafficking mutant, preliminary HTS, modulators of trafficking downstream of Golgi apparatus project, 1536-format plate, OD 615 nm (AID 637; in the data active means inhibition above about 30%); conditions: yeast transport mutant growth, absorbance 615 nm, 18 h; stronger effect = higher value
[9] = H69AR cells + 2 uM doxorubicin, measured here: viability with 2 uM doxorubicin, stronger effect = lower value
[10] = H69AR cells, compound alone cytotoxicity

SMILES	viability [1] [%]	Her2 level [2]	viability [3]	viability [4]	viability [5]	differential viability (reversal) ([6]; H69AR cells + 2 uM doxorubicin)	viability [6, 9] [%]	viability [6, 10] [%]	inhibition [7]	inhibition [8]
O=C(c1ccccc1)N1CCCCC(Sc2nnnn2-c2ccccc2)C1=O (stereo not given)	89.5	104% (inactive)	89.5% (inactive)	82.7% (inactive)	104% (inactive)	12.6% (inactive)	91.1	104	-6.13% (inactive)	-0.32% (inactive)
Cc1ccc(/C(O)=C2/C(=O)C(=O)N(Cc3ccco3)C2c2cccs2)cc1 (stereo not given)	103	114% (inactive)	103% (inactive)	101% (inactive)	67.6% (inactive)	-13.1% (inactive)	80.7	67.6	-5.21% (inactive)	-7.78% (inactive)
CCCn1c(=O)c2ccccc2n2c(SCc3cc(=O)n4ccsc4n3)nnc12	79.5	90.5% (inactive)	79.5% (inactive)	104% (inactive)	82.1% (inactive)	14.6% (inactive)	67.6	82.1	-1.18% (inactive)	-12.1% (inactive)
C=CCNC(=O)CSc1ccc(Cl)cc1	88.5	106% (inactive)	88.5% (inactive)	109% (inactive)	81.4% (inactive)	-7.45% (inactive)	88.8	81.4	-4.21% (inactive)	3.11% (inactive)
CCN(Cc1nc2ccccc2c(=O)[nH]1)Cc1cc(=O)oc2cc(C)c(C)cc12	107	102% (inactive)	107% (inactive)	63% (inactive)	62.9% (inactive)	21% (inactive)	42	62.9	-4.68% (inactive)	-1.67% (inactive)
CN(CC(=O)N1CCN(c2ccc(F)cc2)CC1)S(=O)(=O)c1ccc(F)cc1	97	95.5% (inactive)	97% (inactive)	88.4% (inactive)	86.6% (inactive)	-7.95% (inactive)	94.5	86.6	-6.18% (inactive)	5.25% (inactive)
COc1ccc(S(=O)(=O)N2CCCC2C(=O)Nc2ccc(C)cc2)cc1 (stereo not given)	88	105% (inactive)	88% (inactive)	92.2% (inactive)	89.2% (inactive)	-8.78% (inactive)	98	89.2	-4.86% (inactive)	-4.1% (inactive)
O=C(OCC#CCSc1nc2ccccc2o1)c1ccco1	112	84% (inactive)	112% (inactive)	80.4% (inactive)	80.4% (inactive)	-1.78% (inactive)	82.2	80.4	-6.67% (inactive)	-7.7% (inactive)
CCCCNS(=O)(=O)c1ccc(OC)c2ncccc12	102	108% (inactive)	102% (inactive)	102% (inactive)	90% (inactive)	0.295% (inactive)	89.7	90	-4.32% (inactive)	-3.33% (inactive)
COc1ccc(Cl)cc1NC(=O)c1oc(C)nc1C	91	71.5% (inactive)	91% (inactive)	91% (inactive)	90.1% (inactive)	-2.13% (inactive)	92.3	90.1	-5.95% (inactive)	6.5% (inactive)
CCN(CC)S(=O)(=O)c1ccc(Cl)c(C(=O)OC)c1	97	93% (inactive)	97% (inactive)	99% (inactive)	95.7% (inactive)	4.65% (inactive)	91	95.7	-1.87% (inactive)	2.9% (inactive)
O=C(Nc1cccc(Cl)c1)N1CCN(c2ncccn2)CC1	100	94.5% (inactive)	100% (inactive)	124% (inactive)	104% (inactive)	17.4% (inactive)	86.7	104	0.27% (inactive)	-6.51% (inactive)
O=C(CSc1nnc(-c2cccnc2)o1)OC1CCCCC1	110	110% (inactive)	110% (inactive)	95.8% (inactive)	101% (inactive)	13.2% (inactive)	87.9	101	-7.87% (inactive)	0.48% (inactive)
CCOc1cc(S(=O)(=O)NCc2ccccn2)c(C)cc1C	92.5	84.5% (inactive)	92.5% (inactive)	96.8% (inactive)	100% (inactive)	6.28% (inactive)	94.1	100	-5.53% (inactive)	-4.76% (inactive)
CN(C)S(=O)(=O)c1ccc(C(=O)Nc2ccccc2C(=O)O)cc1	102	88.5% (inactive)	102% (inactive)	102% (inactive)	94.6% (inactive)	-1.06% (inactive)	95.7	94.6	-3.03% (inactive)	-3.17% (inactive)
Cc1cc(C)n(CCc2nc(-c3cccs3)cs2)n1	93	88% (inactive)	93% (inactive)	106% (inactive)	104% (inactive)	25.3% (inactive)	79.2	104	-2.6% (inactive)	-0.48% (inactive)
CCCCNC(=O)c1c(C)cc(=O)oc1C	102	90.5% (inactive)	102% (inactive)	98.6% (inactive)	107% (inactive)	14.8% (inactive)	92	107	-4.53% (inactive)	-1.45% (inactive)
CN=C1CC(C)(C)CC(=O)/C1=C(/O)CCC(=O)NC	104	84% (inactive)	104% (inactive)	95.5% (inactive)	102% (inactive)	10.2% (inactive)	92.1	102	-2.63% (inactive)	-3.97% (inactive)
Cc1cc(/C=N/n2cnnc2)c(C)n1-c1ccc(Cl)cc1Cl	99.5	64.5% (inactive)	99.5% (inactive)	92.3% (inactive)	90.6% (inactive)	10.1% (inactive)	80.5	90.6	-5.54% (inactive)	-6.17% (inactive)
Cc1cc(C)c2c(n1)nn1c(N3CCOCC3)cc(C)nc21	90	87.5% (inactive)	90% (inactive)	110% (inactive)	87.1% (inactive)	-6.34% (inactive)	93.4	87.1	-4.86% (inactive)	0.79% (inactive)
Cn1c(CCCNC(=O)c2ccccc2)nc2ccccc21	112	83% (inactive)	112% (inactive)	103% (inactive)	100% (inactive)	18.6% (inactive)	81.7	100	-8.65% (inactive)	-1.83% (inactive)
Cn1c(=O)c2c(nc(NCCCO)n2CCc2ccccc2)n(C)c1=O	94	138% (inactive)	94% (inactive)	93.7% (inactive)	87.1% (inactive)	-2.35% (inactive)	89.4	87.1	5.45% (inactive)	-2.83% (inactive)
C1CCc2nnc(-c3nnc4n3CCCCC4)n2CC1	86.5	99.5% (inactive)	86.5% (inactive)	104% (inactive)	93% (inactive)	6.52% (inactive)	86.4	93	-1.28% (inactive)	1.67% (inactive)
CC(C)NC(=O)CSc1nnc(-c2ccc(C(C)(C)C)cc2)n1C	95	82% (inactive)	95% (inactive)	71.5% (inactive)	103% (inactive)	11.6% (inactive)	91.4	103	-2.24% (inactive)	-3.65% (inactive)
CCc1nnc(NC(=O)CSc2nnc3scc(-c4ccc(C)cc4)n23)s1	100	95.5% (inactive)	100% (inactive)	108% (inactive)	96.6% (inactive)	-0.05% (inactive)	96.7	96.6	-3.15% (inactive)	-1.27% (inactive)
O=S(=O)(Nc1cccc2ncccc12)c1cccs1	256	13% (active)	256% (inactive)	23.9% (active)	1.71% (active)	0.345% (inactive)	1.37	1.71	0.92% (inactive)	6.19% (inactive)
O=C(CN1C(=O)c2ccccc2C1=O)Nc1ccccc1C(=O)N1CCCC1	83	90.5% (inactive)	83% (inactive)	96% (inactive)	109% (inactive)	19.7% (inactive)	89	109	-3.78% (inactive)	1.59% (inactive)
O=C(Nc1ccc2c(c1)OCCO2)c1ccco1	83	106% (inactive)	83% (inactive)	78.7% (inactive)	86.5% (inactive)	6.8% (inactive)	79.7	86.5	2.47% (inactive)	-5.08% (inactive)
